MEKK2 mut-MEK5 = signal of MEK5 binding to mutant human MEKK2 PB1 domain. 0.35% of 290,000 active. bead flow cytometry, Alexa488-MEK5 binding to MEKK2 mutant. percent response, % at 10 µM; in the data active = percent response above about 24%, passing the limit was not always enough
ATG4B inhibitor = blocks human ATG4B protease cleavage of LC3 substrate | Q9Y4P1 | ATG4B cleavage of LC3-PLA2, NBD-HPC fluorescence, 1 h | inhibition, % at 8.33 µM | 0.51% of 340,000 active | AID 504462; in the data active = inhibition above about 40%
Beta2AR agonist = activates human beta-2 adrenergic receptor causing internalization; response, % (test concentration not listed); AID 504454; 0.43% of 340,000 active; Am2.2-beta2AR cells, FAP receptor internalization, flow cytometry;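 active = response above a set limit, near 3 SD of response in nonfluorescent compounds, cut at about 42% in these data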
Target sequence (P07550 whole entry, looked up): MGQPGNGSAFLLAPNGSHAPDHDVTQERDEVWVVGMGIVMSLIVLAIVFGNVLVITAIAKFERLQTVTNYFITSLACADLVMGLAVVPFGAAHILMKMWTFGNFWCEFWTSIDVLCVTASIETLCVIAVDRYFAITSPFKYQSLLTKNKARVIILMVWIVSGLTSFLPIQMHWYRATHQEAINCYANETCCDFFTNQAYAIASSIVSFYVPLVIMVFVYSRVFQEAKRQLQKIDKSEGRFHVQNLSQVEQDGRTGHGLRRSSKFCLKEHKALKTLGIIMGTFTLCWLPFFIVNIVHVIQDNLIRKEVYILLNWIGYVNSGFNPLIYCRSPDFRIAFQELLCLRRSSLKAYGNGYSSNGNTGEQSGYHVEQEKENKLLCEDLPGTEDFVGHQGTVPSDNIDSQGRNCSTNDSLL
Dynein cargo inh = dynein cargo transport inhibition; 3617.4 mouse cells, GR-EGFP nuclear translocation imaging; test concentration mostly 20 µM; stimulated with dexamethasone, 1 µM; stronger effect = lower value; z-score, hits read low; 0.47% of 220,000 active; AID 1381;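 active = plate z-score of nuclear minus cytoplasmic receptor signal below a set negative limit, without overly bright fluorescence or cell loss, cut at about -3.5 in these data, passing the limit was not always enough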;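 also: z-score of nuclear minus cytoplasmic ring GR-EGFP intensity difference per well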
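Buffer or medium: tet-free, stripped-serum medium; Also added: dexamethasone, 1.0 µM final; Technique: high-content fluorescence imaging after fixation; Times: 48 h induction, 1 h compound, 30 min dex at 37 °C; Read-out: per-cell GR-EGFP intensity, nucleus versus surrounding cytoplasmic ring, well-averaged.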
MEKK3 PB1 HTS = raises or lowers MEK5 binding to the human MEKK3 PB1 domain. Q99759. bead-based flow cytometry, Alexa488-MEK5 binding to MEKK3; actives lie on both sides; 0 = blocked by unlabeled MEK5, 100 = vehicle. binding response (% of control), % at 10 µM. 1.4% of 290,000 active. AID 1529;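 active = binding response more than 3 SD above or below the average of its plate-row segment, actives on both sides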;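 also: Alexa488 bead fluorescence after subtracting the streptavidin-only scavenger bead signal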
MEKK2wt PB1 HTS = raises or lowers MEK5 binding to wildtype human MEKK2 PB1 domain | bead flow cytometry, Alexa488-MEK5 binding to MEKK2 WT; actives lie on both sides | binding response (% of control), % at 10 µM | 1.1% of 290,000 active | Q9Y2U5; in the data active = binding response below about 67% or above about 130%
MEKK2wt confirm = raises or lowers MEK5 binding to wildtype human MEKK2, retest | AID 1892 | shares compounds with MEKK3 PB1 HTS | 2.4% of 5,900 active | bead flow cytometry, Alexa488-MEK5 binding to MEKK2 WT; actives lie on both sides | binding response (% of control), % at 10 µM; in the data active = binding response below about 16% or above about 210%; inactive = in between
MEKK2mut confirm = signal of MEK5 binding to mutant human MEKK2, retest; AID 1893; percent response, % at 10 µM; 2% of 5,900 active; bead flow cytometry, Alexa488-MEK5 binding to MEKK2 mutant; shares compounds with MEKK3 PB1 HTS; in the data active = percent response mostly above about 71%, no sharp cut-off; inactive = mostly below about 38%;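 also: higher means compound restores mutant binding toward wildtype level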
MEKK3-MEK5 inh = MEKK3-MEK5 PB1 inhibition, single concentration confirmation; shares compounds with MEKK3 PB1 HTS; bead flow cytometry, Alexa488-MEK5 binding to MEKK3; stronger effect = lower value; binding response (% of control), % at 10 µM; 1.8% of 5,900 active;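 active = binding response below 72% of control, or above a set upper limit, though filed actives all read lower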;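 also: 100% = DMSO only wells and 0% = binding blocked by excess unlabeled MEK5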
* hit, by the source's call; · = no result given; [ ] = dose if it differs, or a comment. An excerpt weighted towards active compounds, which were near 2.9% of everything screened.

SMILES	MEKK2 mut-MEK5	ATG4B inhibitor	Beta2AR agonist	Dynein cargo inh	MEKK3 PB1 HTS	MEKK2wt PB1 HTS	MEKK2wt confirm	MEKK2mut confirm	MEKK3-MEK5 inh
CC(=NNC(=O)CSCC(=O)NN=C(C)c1ccccc1)c1ccccc1	·	0	0	·	·	·	·	·	·
CN(CC(=O)Nc1ccc(N2CCOCC2)cc1)C(=O)CCc1ccccc1Cl	·	7	-5	·	·	·	·	·	·
CCN(CC)CCNC(=O)c1cc(-c2ccc(Br)s2)nc2ccccc12	43*	1	14	·	100	141*	156	34	107
COC(=O)c1ccc(OC(=O)c2cccnc2)cc1	0	5	5	0.22	128*	106	97	-7	95
CCOC(=O)CC(NS(=O)(=O)c1ccc(OC)c(OC)c1)c1cccc([N+](=O)[O-])c1 (stereo unspecified)	-2	-8	-4	-0.18	98	100	·	·	·
C=CCSC1=N/C(=C\c2cccnc2)C(=O)N1c1ccc(OC)cc1	-1	-5	-19	1.2	102	99	·	·	·
COCCCN(C(=O)c1cc2c(s1)CCCCC2)c1c(N)n(Cc2ccccc2)c(=O)[nH]c1=O	·	-2	8	·	·	·	·	·	·
CCc1cc2cc(C)ccc2nc1SCC(=O)Nc1cc(C)on1	2	-9	3	-3.5	128*	95	104	4	104
Nc1nc2c(F)cccc2s1	0	-2	3	1.1	133*	102	102	1	99
CN(C)S(=O)(=O)c1cccc(NC(=O)c2cc(-c3cccs3)nn2-c2ccccc2)c1	0	8	1	0.28	142*	108	98	-1	106
CC(C)CCN(C(=S)Nc1cccc(F)c1)C(C)c1cccs1 (stereo unspecified)	-13	-4	-3	-0.11	46*[inhibitor]	59	104	-5	103
Cc1cc(C)c(C)c(S(=O)(=O)N2CCN(C(=O)c3ccccn3)CC2)c1C	·	4	1	·	·	·	·	·	·
Cc1cc(NC(=O)CON=C(N)CC(=O)Nc2ccccc2Cl)ccc1Br	·	2	13	·	·	·	·	·	·
COc1ccc(C(=O)CCc2ccccc2)cc1	4	2	-7	·	101	105	·	·	·
CN1CCN(c2ccc(NC(=O)c3ccc(-c4ccc(Cl)cc4)o3)cc2)CC1	43*	-4	18	·	108	171*	195	72*	114
N#CCCSc1ccccc1NC(=O)c1cc(=O)c2ccccc2o1	4	-6	-1	·	98	96	·	·	·
Cc1cc(NC(=O)c2ccc([N+](=O)[O-])cc2)n(C)n1	0	-8	-4	-0.18	98	102	·	·	·
Cc1cc(NC(=O)CSc2ccnc(=O)[nH]2)no1	·	2	-3	·	·	·	·	·	·
CC(C)COC(=O)c1nnsc1NC(=O)Nc1ccccc1	-13	-2	-1	-0.63	76*[inhibitor]	81	96	-6	103
COc1cc(/C=N/N(C)C)ccc1OC(=O)c1ccco1	-1	4	1	-0.37	106	104	·	·	·
CN1CCN(CCCCOc2ccccc2C=O)CC1	28	-3	6	-0.74	128*	200*	172	47	105
CC(C)c1ccc(NC(=O)CSc2ncccc2C(=O)Oc2cccc([N+](=O)[O-])c2)cc1	0	-3	-3	-0.42	148*	106	99	-2	97
COc1ccc(N(CC(=O)NCc2ccc(F)cc2)C(=O)c2snc(C(N)=O)c2N)cc1OC	0	10	21	·	102	103	·	·	·
COc1ccc(SC[C@H](CC(C)C)N2CCN(C)CCC2=O)cc1	2	3	-3	-0.13	128*	146*	113	-1	103
CCN(CC)S(=O)(=O)c1ccc(N2CCOCC2)c(NC(=O)c2cc(=O)[nH]c3ccccc23)c1	-9	-2	-6	0.067	69*[inhibitor]	86	108	9	105
SMILES	MEKK2 mut-MEK5	ATG4B inhibitor	Beta2AR agonist	Dynein cargo inh	MEKK3 PB1 HTS	MEKK2wt PB1 HTS	MEKK2wt confirm	MEKK2mut confirm	MEKK3-MEK5 inh
COc1ccc(N2CC(C(=O)Nc3nnc(SCc4ccccn4)s3)CC2=O)cc1 (stereo unspecified)	-1	3	-9	-1.1	133*	99	1.0*[inhibitor]	-29	2.0*
COC(=O)c1cc(OC)c(OC)cc1NC(=S)N1CCN(c2ccccc2)CC1	-21	2	1	-0.94	1.0*[inhibitor]	2.0*[inhibitor]	102	-2	103
NC(=O)c1c(NC(=O)c2cnccn2)sc2c1CCCC2	-4	-2	-20	-1.2	100	99	·	·	·
CCn1c(SCC(=O)Nc2ccc(-c3nc4ccc(C)cc4s3)cc2)nnc1-c1ccccc1	-2	·	·	1.8	92	94	·	·	·
Cc1ccc(CSCC(=O)N2CCN(c3ccccc3)CC2)cc1	0	11	6	0.92	131*	106	107	-1	107
O=C1CC(c2ccc3c(c2)OCCO3)Oc2ccccc21 (stereo unspecified)	-2	21	-3	·	95	102	·	·	·
COc1ccc(CCN(Cc2cccs2)S(=O)(=O)c2ccc(S(=O)(=O)N3CCCCCC3)cc2)cc1OC	11	-8	-2	-0.63	102	115	·	·	·
Cn1ccnc1SCC(=O)N1CCN(S(=O)(=O)c2ccccc2)CC1	2	0	2	-0.47	4.0*[inhibitor]	4.0*[inhibitor]	99	7	102
Cn1c(C(=O)NCCCN2CCN(c3ccccc3F)CC2)cc2c(=O)[nH]c3ccccc3c21	28	-38	0	0.91	111	148*	130	5	104
O=C(/C=C/c1ccccc1)N1CCN(C(=O)c2ccco2)CC1	9	2	-11	0.32	69*[inhibitor]	119	91	-7	87
CN(C)C(CNC(=O)CSc1nc2sc3c(c2c(=O)n1C)CCCC3)c1ccccc1 (stereo unspecified)	·	0	10	·	·	·	·	·	·
CCCc1ccc2oc(C(=O)N(C)Cc3cnccn3)c(C)c2c1	8	-6	-4	·	98	97	·	·	·
c1cc2nc(C34CC5CC(CC(C5)C3)C4)[nH]c2cn1	-15	-2	-412	-0.47	2.0*[inhibitor]	3.0*[inhibitor]	96	-3	97
Cc1cccc(N2C(=O)CCC2=O)c1	0	-1	7	0.32	93	102	·	·	·

Compound activity (PubChem BioAssay)
